Here are results for 5 compounds from publication PMC7987787 (Nuclear medicine and biology, 2021).

Where “and” joins values, the source holds several entries; their conditions need not be identical. Equal values may be shown once. Read-outs that look alike come from different tables or passages of the source.

The target of one data set is PSMA (Homo sapiens, UniProt Q04609). Description: PSMA inhibition assay. In kind it is biochemical. The method in brief: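 LNCaP cell extract as enzyme source, incubated with the inhibitor at various amounts plus 4 μM NAAG for 120 min. Glutamate released was detected with Amplex Red glutamic acid working solution over 60 min, fluorescence ex 530/em 560 nm. […] Triplicate; known PSMA inhibitor as positive control.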

Data set [1] concerns PC-3 PIP and PC-3 flu xenografts. Conditions: SCID mice.
Data set [2] deals with PSMA+ PC-3 PIP xenografts. Conditions: cited from earlier work.
For data set [3] the following is noted: Phase II trial, 3 months after treatment; cited from earlier work.

PSMA, sequence (Q04609 whole entry): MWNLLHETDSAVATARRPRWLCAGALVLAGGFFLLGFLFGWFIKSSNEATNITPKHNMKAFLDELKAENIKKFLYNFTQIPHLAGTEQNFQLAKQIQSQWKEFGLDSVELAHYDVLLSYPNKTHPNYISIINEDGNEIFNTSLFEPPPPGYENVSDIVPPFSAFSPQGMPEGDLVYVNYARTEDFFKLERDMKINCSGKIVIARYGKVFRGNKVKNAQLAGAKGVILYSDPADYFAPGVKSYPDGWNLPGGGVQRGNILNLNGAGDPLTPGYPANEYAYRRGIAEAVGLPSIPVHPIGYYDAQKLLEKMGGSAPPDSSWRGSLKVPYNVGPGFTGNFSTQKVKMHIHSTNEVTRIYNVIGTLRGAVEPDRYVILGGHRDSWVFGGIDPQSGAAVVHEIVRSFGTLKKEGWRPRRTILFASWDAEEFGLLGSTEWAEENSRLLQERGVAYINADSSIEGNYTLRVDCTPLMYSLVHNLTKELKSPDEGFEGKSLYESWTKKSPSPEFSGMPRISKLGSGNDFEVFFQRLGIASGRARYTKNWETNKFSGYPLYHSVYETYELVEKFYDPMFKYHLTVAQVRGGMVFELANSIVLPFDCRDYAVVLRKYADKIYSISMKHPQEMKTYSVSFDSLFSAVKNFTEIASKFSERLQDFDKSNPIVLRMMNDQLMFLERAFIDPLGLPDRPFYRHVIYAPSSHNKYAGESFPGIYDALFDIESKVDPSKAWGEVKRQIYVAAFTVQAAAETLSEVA

On to `O=C(O)CC[C@H](NC(=O)N[C@@H](CCC(=O)NCCc1ccc(I)cc1)C(=O)O)C(=O)O` [HS-549, (((S)-1-Carboxy-4-((4-iodophenethyl)amino)-4-oxobutyl)carbamoyl)-L-glutamic acid], for which, at PSMA, the midpoint of inhibition, the IC50, lay at 0.43 nM and the Ki turned out to be 0.09 nM.
As to `O=C(O)CC[C@H](NC(=O)N[C@@H](CCC(=O)NCCc1ccc([131I])cc1)C(=O)O)C(=O)O` [[^131I]HS-549], in data set [1] (1 h), the “Percent injected dose per gram: Blood” value was 5.90 ± 1.05 % ID/g, the “Percent injected dose per gram: Bone” value came out at 0.94 ± 0.36 % ID/g, the “Percent injected dose per gram: Brain” value came out at 0.26 ± 0.08 % ID/g and the “Percent injected dose per gram: Heart” value was found to be 2.30 ± 0.63 % ID/g. Moreover, in data set [1] (1 h), the “Percent injected dose per gram: Kidneys” value is recorded as 106 ± 18.9 % ID/g, the “Percent injected dose per gram: Lg. Int.” value was determined as 0.52 ± 0.12 % ID/g, the “Percent injected dose per gram: Liver” value turned out to be 21.2± 4.14 % ID/g and the “Percent injected dose per gram: Lungs” value worked out at 4.60 ± 1.09 % ID/g. In addition, in data set [1] (1 h), the “Percent injected dose per gram: Muscle” value turned out to be 0.86 ± 0.26 % ID/g, the “Percent injected dose per gram: PC-3 PIP” value was found to be 78.1 ± 19.1 % ID/g, the “Percent injected dose per gram: PC-3 flu” value is recorded as 2.21 ± 0.53 % ID/g and the “Percent injected dose per gram: Sm. Int.” value is reported as 1.98 ± 0.30 % ID/g. Also, in data set [1] (1 h), the “Percent injected dose per gram: Spleen” value is reported as 6.76 ± 3.42 % ID/g, the “Percent injected dose per gram: Stomach” value was 0.92 ± 0.20 % ID/g, the “Percent injected dose per gram: Thyroid” value is 1.17 ± 0.43 % ID/g and the Thyroid uptake is 0.30 ± 0.13 %ID. For the same compound, in data set [1] (1 h), the “Tumor-to-blood ratio (PSMA+ PC3 PIP)” value came to 13.3 ± 2.7 and the “Tumor-to-kidney ratio (PSMA+ PC3 PIP)” value was determined as 0.74 ± 0.15. For the same compound, in data set [1] (1 h and 2 h, P < 0.05), the “Liver levels relative to co-administered [211At]HS-549” value is given as 3–6 fold. Besides, in data set [1] (2 h), the “Percent injected dose per gram: Blood” value came out at 2.92 ± 0.32 % ID/g, the “Percent injected dose per gram: Bone” value stood at 0.65 ± 0.25 % ID/g, the “Percent injected dose per gram: Brain” value stood at 0.18 ± 0.02 % ID/g and the “Percent injected dose per gram: Heart” value is listed as 1.14 ± 0.18 % ID/g. In data set [1] (2 h), the “Percent injected dose per gram: Kidneys” value is reported as 96.6 ± 39.1 % ID/g, the “Percent injected dose per gram: Lg. Int.” value is 1.32 ± 0.25 % ID/g, the “Percent injected dose per gram: Liver” value is 26.0 ± 3.09 % ID/g and the “Percent injected dose per gram: Lungs” value is reported as 2.73 ± 0.66 % ID/g. Besides, in data set [1] (2 h), the “Percent injected dose per gram: Muscle” value is listed as 0.46 ± 0.12 % ID/g, the “Percent injected dose per gram: PC-3 PIP” value turned out to be 74.7 ± 13.1 % ID/g, the “Percent injected dose per gram: PC-3 flu” value was determined as 1.51 ± 0.30 % ID/g and the “Percent injected dose per gram: Sm. Int.” value is 2.42 ± 0.40 % ID/g. In data set [1] (2 h), the “Percent injected dose per gram: Spleen” value is on record as 2.71 ± 0.85 % ID/g, the “Percent injected dose per gram: Stomach” value turned out to be 0.47 ± 0.17 % ID/g, the “Percent injected dose per gram: Thyroid” value was determined as 0.69 ± 0.29 % ID/g and the “Tumor-to-blood ratio (PSMA+ PC3 PIP)” value is 26 ± 5.3. In addition, in data set [1] (2 h), the “Tumor-to-kidney ratio (PSMA+ PC3 PIP)” value is on record as 0.87 ± 0.30. Further, in data set [1] (21 h), the “Percent injected dose per gram: Blood” value turned out to be 1.39 ± 0.35 % ID/g, the “Percent injected dose per gram: Bone” value came out at 0.20 ± 0.05 % ID/g, the “Percent injected dose per gram: Brain” value is reported as 0.08 ± 0.02 % ID/g and the “Percent injected dose per gram: Heart” value was 0.41 ± 0.09 % ID/g. Also, in data set [1] (21 h), the “Percent injected dose per gram: Kidneys” value was found to be 3.13 ± 1.65 % ID/g, the “Percent injected dose per gram: Lg. Int.” value is listed as 0.63 ± 0.39 % ID/g, the “Percent injected dose per gram: Liver” value was 1.86 ± 0.51 % ID/g and the “Percent injected dose per gram: Lungs” value was 0.87 ± 0.27 % ID/g. Further, in data set [1] (21 h), the “Percent injected dose per gram: Muscle” value worked out at 0.16 ± 0.04 % ID/g, the “Percent injected dose per gram: PC-3 PIP” value is 22.6 ± 22.1 % ID/g, the “Percent injected dose per gram: PC-3 flu” value was 0.44 ± 0.18 % ID/g and the “Percent injected dose per gram: Sm. Int.” value stood at 0.37 ± 0.06 % ID/g. Besides, in data set [1] (21 h), the “Percent injected dose per gram: Spleen” value was 0.29 ± 0.12 % ID/g, the “Percent injected dose per gram: Stomach” value is 0.14 ± 0.04 % ID/g, the “Percent injected dose per gram: Thyroid” value is recorded as 0.36 ± 0.05 % ID/g and the Thyroid uptake turned out to be 0.08 ± 0.01 %ID. Further, in data set [1] (21 h), the “Tumor-to-blood ratio (PSMA+ PC3 PIP)” value is 18 ± 19 and the “Tumor-to-kidney ratio (PSMA+ PC3 PIP)” value came out at 6.26 ± 4.04.
Take `O=C(O)CC[C@H](NC(=O)N[C@@H](CCCCNC(=O)c1ccc([211At])cc1)C(=O)O)C(=O)O` [[^211At]DCABzL, (((S)-1-carboxy-5-(4-[^211At]astinatobenzamido)pentyl)carbamoyl)-L-glutamic acid]: in data set [2] (%ID/organ), the “Stomach activity level, range over time points” value is 3.8 – 8.2% and the “Thyroid radioactivity level, range over time points” value was 0.5–1.3%. Also, the “Peak uptake in subcutaneous PC3 PSMA+ PIP xenografts” value in data set [2] is over 30 % ID/g.
On to `O=C(O)CC[C@H](NC(=O)N[C@@H](CCC(=O)NCCc1ccc([211At])cc1)C(=O)O)C(=O)O` [[^211At]HS-549], for which, in data set [1] (1 h), the “Percent injected dose per gram: Blood” value was 5.5 ± 0.8 % ID/g and 5.53 ± 0.84 % ID/g; the “Percent injected dose per gram: Bone” value is listed as 1.49 ± 0.40 % ID/g; the “Percent injected dose per gram: Brain” value stood at 0.46 ± 0.09 % ID/g; the “Percent injected dose per gram: Heart” value amounted to 4.34 ± 0.96 % ID/g. Also, in data set [1] (1 h), the “Percent injected dose per gram: Kidneys” value came out at 46.7 ± 8.2 % ID/g, the “Percent injected dose per gram: Lg. Int.” value stood at 1.16 ± 0.20 % ID/g, the “Percent injected dose per gram: Liver” value stood at 7.94 ± 2.15 % ID/g and the “Percent injected dose per gram: Lungs” value is reported as 9.77 ± 1.75 % ID/g. In data set [1] (1 h), the “Percent injected dose per gram: Muscle” value is given as 1.11 ± 0.29 % ID/g, the “Percent injected dose per gram: PC-3 PIP” value was found to be 43.2 ± 9.8 % ID/g, the “Percent injected dose per gram: PC-3 flu” value was determined as 3.48 ± 0.53 % ID/g and the “Percent injected dose per gram: Sm. Int.” value turned out to be 5.52 ± 1.57 % ID/g. In addition, in data set [1] (1 h), the “Percent injected dose per gram: Spleen” value amounted to 8.79 ± 2.09 % ID/g, the “Percent injected dose per gram: Stomach” value came out at 7.07 ± 2.24 % ID/g and the “Percent injected dose per gram: Thyroid” value turned out to be 3.24 ± 0.56 % ID/g. Moreover, in data set [1] (2 h), the “Percent injected dose per gram: Blood” value was 2.8 ± 0.4 % ID/g and 2.87 ± 0.40 % ID/g; the “Percent injected dose per gram: Brain” value was 0.39 ± 0.06 % ID/g; the “Percent injected dose per gram: Heart” value is 3.36 ± 0.59 % ID/g; the “Percent injected dose per gram: Kidneys” value worked out at 40.4 ± 15.5 % ID/g. Further, in data set [1] (2 h), the “Percent injected dose per gram: Lg. Int.” value was 4.59 ± 0.81 % ID/g, the “Percent injected dose per gram: Liver” value stood at 4.65 ±1.28 % ID/g, the “Percent injected dose per gram: Lungs” value came to 8.24 ± 2.25 % ID/g and the “Percent injected dose per gram: Muscle” value was 0.76 ± 0.18 % ID/g. In data set [1] (2 h), the “Percent injected dose per gram: PC-3 PIP” value was found to be 42.0 ± 7.16 % ID/g, the “Percent injected dose per gram: PC-3 flu” value stood at 2.82 ±0.60 % ID/g, the “Percent injected dose per gram: Sm. Int.” value was 3.81 ± 1.24 % ID/g and the “Percent injected dose per gram: Spleen” value was determined as 6.13 ± 1.59 % ID/g. In data set [1] (2 h), the “Percent injected dose per gram: Stomach” value is on record as 14.3 ± 3.2 % ID/g and the “Percent injected dose per gram: Thyroid” value is 4.11 ± 2.00 % ID/g. For the same compound, in data set [1] (21 h), the “Percent injected dose per gram: Blood” value stood at 0.92 ± 0.15 % ID/g, the “Percent injected dose per gram: Bone” value stood at 0.60 ± 0.17 % ID/g, the “Percent injected dose per gram: Brain” value worked out at 0.17 ± 0.03 % ID/g and the “Percent injected dose per gram: Kidneys” value is recorded as 2.60 ± 0.77 % ID/g. In addition, in data set [1] (21 h), the “Percent injected dose per gram: Lg. Int.” value is listed as 0.93 ± 0.41 % ID/g; the “Percent injected dose per gram: Liver” value is recorded as 0.89 ± 0.13 % ID/g; the “Percent injected dose per gram: Lungs” value is 4.3 ± 0.7 % ID/g and 4.26 ± 0.72 % ID/g; the “Percent injected dose per gram: Muscle” value stood at 0.29 ± 0.09 % ID/g. Further, in data set [1] (21 h), the “Percent injected dose per gram: PC-3 PIP” value worked out at 10.6 ± 9.91 % ID/g, the “Percent injected dose per gram: Sm. Int.” value was 1.28 ± 0.30 % ID/g, the “Percent injected dose per gram: Spleen” value was found to be 2.31 ± 0.67 % ID/g and the “Percent injected dose per gram: Stomach” value is 12.6 ± 6.20 % ID/g. Besides, the “Percent injected dose per gram: Thyroid” value in data set [1] (21 h) was found to be 3.78 ± 0.63 % ID/g. In addition, the “Stomach activity level, range over time points” value in data set [1] (%ID/organ) is reported as 3.2 −8.7 %ID. Further, the “Thyroid radioactivity level, range over time points” value in data set [1] (%ID/organ, all time points) was 0.8–0.9 %ID.
Regarding `O=C([O-])CN1CCN(CC(=O)[O-])CCN(CC(=O)NCC2CCC(C(=O)N[C@@H](Cc3ccc4ccccc4c3)C(=O)NCCCC[C@H](NC(=O)N[C@@H](CCC(=O)O)C(=O)O)C(=O)O)CC2)CCN(CC(=O)[O-])CC1.[177Lu+3]` (some centres unmarked) [^177Lu-labeled PSMA-617], in data set [3], the “Patients with reductions in tumor volume” value was “about 40%”.

The term IC50 denotes the point on the concentration scale where inhibition reaches its midpoint. Read a low IC50 as inhibition by little substance. Broadly, the Ki is the dissociation constant of the complex between target and ligand, obtained from inhibition or displacement. Read a low Ki as higher affinity.
